In ChEMBL document CHEMBL3045048, “Synthesis and antifungal action of new tricyclazole analogues” (2004):
Activity calls are given as the source filed them. The calls are words filed in the database; no cut-off is given here.

Columns and labels:
Botrytis cinerea [1] = assay: Antifungal activity against Botryotinia fuckeliana assessed as inhibition of pigmentation of hyphae at 200 ug/ml after 5 days by electron microscopy; assay type: functional, organism-based
Procedure, shortened: (§1)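 Mycelium disks (10 mm) from stationary-phase cultures were grown on cellophane over PDA at 26 ± 1 °C to log phase. They were then moved to PDA containing compound at 200 µg mL-1 from DMSO stock (final DMSO 0.1%), with 0.1% DMSO controls. Pigmentation was judged visually and photographically against untreated cultures of the same age.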

Penicillium italicum [2] = assay: microbe, parasite or virus in culture; assay type: functional; settings: ATCC 48952, 120 h, read-out: GI
Alternaria solani [3] = assay: microbe, parasite or virus in culture; assay type: functional; settings: 120 h, read-out: GI
Penicillium crustosum [4] = assay: microbe, parasite or virus in culture; assay type: functional; settings: 120 h, read-out: GI
Penicillium italicum [5] = assay: microbe, parasite or virus in culture; assay type: functional; settings: ATCC 48952, 120 h, read-out: GI; remark: listed apart in the source
Berkeleyomyces basicola [6] = assay: Antifungal activity against Thielaviopsis basicola Went assessed as color variation of hyphae at 200 ug/ml after 5 days by electron microscopy; assay type: functional, organism-based; procedure, shortened: as §1
Pyricularia grisea [7] = assay: microbe, parasite or virus in culture; assay type: functional; settings: 120 h, read-out: GI
Pyricularia grisea [8] = assay: microbe, parasite or virus in culture; assay type: functional; settings: 120 h, read-out: GI; remark: listed apart in the source
Pyricularia grisea [9] = assay: Antifungal activity against Magnaporthe grisea assessed as bleaching of hyphae at 200 ug/ml after 5 days by electron microscopy; assay type: functional, organism-based; procedure, shortened: as §1
Trichoderma viride [10] = assay: microbe, parasite or virus in culture; assay type: functional; settings: 120 h, read-out: GI
Alternaria solani [11] = assay: microbe, parasite or virus in culture; assay type: functional; settings: 120 h, read-out: GI; remark: listed apart in the source
Pyricularia grisea [12] = assay: microbe, parasite or virus in culture; assay type: functional; settings: 120 h, read-out: GI; remark: listed apart in the source
Alternaria solani [13] = assay: Antifungal activity against Alternaria solani Nees assessed as bleaching of hyphae at 200 ug/ml after 5 days by electron microscopy; assay type: functional, organism-based; procedure, shortened: as §1
Sclerotinia minor [14] = assay: microbe, parasite or virus in culture; assay type: functional; settings: 120 h, read-out: GI
Pyricularia grisea [15] = assay: microbe, parasite or virus in culture; assay type: functional; settings: 120 h, read-out: GI; remark: listed apart in the source
Berkeleyomyces basicola [16] = assay: microbe, parasite or virus in culture; assay type: functional; settings: 120 h, read-out: GI
Sclerotinia minor [17] = assay: Antifungal activity against Sclerotinia minor assessed as color variation of hyphae at 200 ug/ml after 5 days by electron microscopy; assay type: functional, organism-based; procedure, shortened: as §1
Trichoderma harzianum [18] = assay: Antifungal activity against Trichoderma harzianum (Pers.)-Tul assessed as color variation of hyphae at 200 ug/ml after 5 days by electron microscopy; assay type: functional, organism-based; procedure, shortened: as §1
Botrytis cinerea [19] = assay: microbe, parasite or virus in culture; assay type: functional; settings: 120 h, read-out: GI
Penicillium italicum [20] = assay: Antifungal activity against Penicillium italicum ATCC 48952 assessed as color variation of hyphae at 200 ug/ml after 5 days by electron microscopy; assay type: functional, organism-based; procedure, shortened: as §1
Botrytis cinerea [21] = assay: microbe, parasite or virus in culture; assay type: functional; settings: 120 h, read-out: GI; remark: listed apart in the source
Trichoderma harzianum [22] = assay: microbe, parasite or virus in culture; assay type: functional; settings: (Pers.)-Tul, 120 h, read-out: GI
Sclerotinia minor [23] = assay: microbe, parasite or virus in culture; assay type: functional; settings: 120 h, read-out: GI; remark: listed apart in the source
Berkeleyomyces basicola [24] = assay: microbe, parasite or virus in culture; assay type: functional; settings: 120 h, read-out: GI; remark: listed apart in the source
Penicillium crustosum [25] = assay: microbe, parasite or virus in culture; assay type: functional; settings: 120 h, read-out: GI; remark: listed apart in the source
Botrytis cinerea [26] = assay: microbe, parasite or virus in culture; assay type: functional; settings: 120 h, read-out: GI; remark: listed apart in the source
Botrytis cinerea [27] = assay: Antifungal activity against Botryotinia fuckeliana assessed as anamalous stratification at septa at 200 ug/ml after 5 days by electron microscopy; assay type: functional, organism-based
Botrytis cinerea [28] = assay: microbe, parasite or virus in culture; assay type: functional; settings: 120 h, read-out: GI; remark: listed apart in the source
Botrytis cinerea [29] = assay: Antifungal activity against Botryotinia fuckeliana assessed as increased quantities of material in immediate layer of cell wall at 200 ug/ml after 5 days by electron microscopy; assay type: functional, organism-based
Trichoderma viride [30] = assay: microbe, parasite or virus in culture; assay type: functional; settings: 120 h, read-out: GI; remark: listed apart in the source
Trichoderma harzianum [31] = assay: microbe, parasite or virus in culture; assay type: functional; settings: (Pers.)-Tul, 120 h, read-out: GI; remark: listed apart in the source
Penicillium crustosum [32] = assay: Antifungal activity against Penicillium crustosum assessed as color variation of hyphae at 200 ug/ml after 5 days by electron microscopy; assay type: functional, organism-based; procedure, shortened: as §1

Row | SMILES | inhibition of growth at 200 µg/mL (Penicillium italicum [2]) [%] | inhibition of growth at 200 µg/mL (Alternaria solani [3]) [%] | inhibition of growth at 100 µg/mL (Penicillium crustosum [4]) [%] | inhibition of growth at 100 µg/mL (Penicillium italicum [5]) [%] | inhibition of growth at 10 µg/mL (Pyricularia grisea [7]) [%] | inhibition of growth at 200 µg/mL (Pyricularia grisea [8]) [%] | inhibition of growth at 100 µg/mL (Trichoderma viride [10]) [%] | inhibition of growth at 100 µg/mL (Alternaria solani [11]) [%] | inhibition of growth at 100 µg/mL (Pyricularia grisea [12]) [%] | inhibition of growth at 100 µg/mL (Sclerotinia minor [14]) [%] | inhibition of growth at 50 µg/mL (Pyricularia grisea [15]) [%] | inhibition of growth at 200 µg/mL (Berkeleyomyces basicola [16]) [%] | inhibition of growth at 200 µg/mL (Botrytis cinerea [19]) [%] | inhibition of growth at 10 µg/mL (Botrytis cinerea [21]) [%] | inhibition of growth at 100 µg/mL (Trichoderma harzianum [22]) [%] | inhibition of growth at 200 µg/mL (Sclerotinia minor [23]) [%] | inhibition of growth at 100 µg/mL (Berkeleyomyces basicola [24]) [%] | inhibition of growth at 200 µg/mL (Penicillium crustosum [25]) [%] | inhibition of growth at 100 µg/mL (Botrytis cinerea [26]) [%] | inhibition of growth at 50 µg/mL (Botrytis cinerea [28]) [%] | also measured
1 | Cc1nn(C)c2c1sc1nncn12 | 0 | 23.4 | 0 | 0 | 12.2 | 59.1 | 0 | 0 | 20.5 | 0 | 13 | 0 | 65.4 | 10.8 | 0 | 0 | 0 | 10 | 28.8 | 14.6 | Activity (Botrytis cinerea [1]): inactive; Activity (Berkeleyomyces basicola [6]): Active; Activity (Pyricularia grisea [9]): Active; Activity (Alternaria solani [13]): Active; Activity (Sclerotinia minor [17]): Active; Activity (Trichoderma harzianum [18]): Active; Activity (Penicillium italicum [20]): Active; Activity (Botrytis cinerea [27]): Active; Activity (Botrytis cinerea [29]): Active; inhibition of growth at 200 µg/mL (Trichoderma viride [30]): 0%; inhibition of growth at 200 µg/mL (Trichoderma harzianum [31]): 0%; Activity (Penicillium crustosum [32]): Active
2 | Cc1cccc2sc3nncn3c12 [TRICYCLAZOLE] | 70.4 | 0 | 80.3 | 20.1 | 0 | 94 | 20.2 | 0 | 62.3 | 0 | 24.1 | 66.6 | 77.8 | 0 | 20 | 0 | 40.1 | 95 | 29.6 | 8.3 | inhibition of growth at 200 µg/mL (Trichoderma viride [30]): 60%; inhibition of growth at 200 µg/mL (Trichoderma harzianum [31]): 50.2%
3 | Cn1ncc2sc3nncn3c21 | – | – | – | – | 3 | 43.4 | – | – | 24 | – | 8.2 | – | 32.2 | 0 | – | – | – | – | 19.3 | 4 | –
